Test [1] relates to Plasmodium falciparum. Kind of test: Antiplasmodial activity against chloroquine-sensitive Plasmodium falciparum D10 after 72 hrs by LDH assay. Conditions: D10, 72 h. The class given is functional, organism-based. Put shortly: (§1)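 P. falciparum grown in human A+ red cells at 5% hematocrit in RPMI 1640 with 1% AlbuMaxII, 0.01% hypoxanthine, 20 mM Hepes and 2 mM glutamine, at 37 °C under 1% O2/5% CO2/94% N2. Compounds dissolved in water or DMSO and diluted in medium. Growth read by pLDH. Values are mean ± SD of three experiments run in duplicate.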

For test [2], the system named is Plasmodium falciparum. Kind of test: Antiplasmodial activity against chloroquine-resistant Plasmodium falciparum W2 after 72 hrs by LDH assay. The class given is functional, organism-based. Conditions: W2, 72 h. Put shortly: as §1

This note sets out measurements from ChEMBL document CHEMBL1212893, “Antiplasmodial triterpenoids from the fruits of neem, Azadirachta indica” (J Nat Prod, 2010).

As usually defined, the IC50 is the concentration at which inhibition is half-maximal. Read a high IC50 as weaker potency. As for `CC(=O)O[C@H]1CC(=O)C(C)(C)[C@@H]2C[C@@H](OC(C)=O)[C@@]3(C)C4=CC[C@@H]([C@@H]5COC(O)C5)[C@]4(C)CC[C@@H]3[C@@]12C` (some centres undefined) [NEEMFRUITIN A], the results for the IC50 in the test with Plasmodium falciparum [1] and with Plasmodium falciparum [2] were 2.82 µM and 1.74 µM, respectively. The like results for `CC(=O)O[C@@H]1C[C@H]2C(C)(C)C(=O)C=C[C@]2(C)[C@H]2CC[C@]3(C)C(=CC(=O)[C@H]3[C@@H]3COC(O)C3)[C@@]21C` (some centres undefined) [DESMETHYLLIMOCIN B] were, in that order, 4.8 µM and 2.59 µM. The like results for `CC(=O)O[C@@H]1C[C@H]2C(C)(C)C(=O)C=C[C@]2(C)[C@H]2CC[C@]3(C)C(=CC(=O)[C@H]3c3ccoc3)[C@@]21C` [AZADIRADIONE] were, in that order, 5.96 µM and 3.4 µM.

Turning to `CC(=O)O[C@@H]1C[C@H]2C(C)(C)C(=O)C=C[C@]2(C)[C@H]2CC[C@]3(C)C(=CC[C@H]3c3ccoc3)[C@@]21C` [AZADIRONE], the IC50 with Plasmodium falciparum [1] was 1.63 µM; with Plasmodium falciparum [2], 1.21 µM. The like results for `CC(=O)O[C@@H]1C[C@H]2C(C)(C)C(=O)C=C[C@]2(C)[C@H]2CC[C@]3(C)C(=CC[C@H]3[C@H]3COC(O)(C(C)(C)O)[C@H](O)C3)[C@@]21C` (some centres undefined) [SPICATIN] were, in that order, 5.4 µM and 2.74 µM.

Turning to `CC(=O)O[C@@H]1C[C@H]2C(C)(C)C(=O)C=C[C@]2(C)[C@H]2CC[C@@]3(C)[C@H](c4ccoc4)C(=O)[C@H]4O[C@]43[C@@]21C` [EPOXYAZADIRADIONE], the IC50 stood at 3.3 µM with Plasmodium falciparum [1] and 2.16 µM in the test on Plasmodium falciparum [2].

Consider `CC(=O)O[C@@H]1C[C@H]2C(C)(C)C(=O)C=C[C@]2(C)[C@H]2CC[C@]3(C)C(=CC[C@H]3[C@H]3CO[C@@H]([C@H](O)C(C)(C)O)C3)[C@@]21C` [PROTOXYLOCARPIN G], for which the IC50 stood at 5 µM in the test with Plasmodium falciparum [1] and 2.4 µM with Plasmodium falciparum [2]. The like results for `CC(=O)O[C@H]1O[C@@H]([C@@H]2OC2(C)C)C[C@H]1[C@@H]1CC=C2[C@]3(C)[C@H](O)C[C@H]4C(C)(C)C(=O)C=C[C@]4(C)[C@H]3CC[C@]21C` [NEEMFRUITIN B] were, in that order, 9.49 µM and 9.98 µM. Compound `CC(=O)O[C@@H]1C[C@H]2C(C)(C)C(=O)C=C[C@]2(C)[C@H]2CC[C@@]3(C)[C@H](c4ccoc4)OC(=O)[C@H]4O[C@]43[C@@]21C` [GEDUNIN] gave an IC50 in the test with Plasmodium falciparum [2] of 1.31 µM. As to `CC1(C)C(=O)C=C[C@]2(C)[C@H]3CC[C@@]4(C)[C@H](c5ccoc5)OC(=O)[C@H]5O[C@]54[C@]3(C)[C@H](O)C[C@@H]12` [DEACETYLGEDUNIN], the values for the IC50 with Plasmodium falciparum [1] and in the test on Plasmodium falciparum [2] were 5.14 µM and 3.29 µM, respectively.
